Compound activity (PubChem BioAssay)
Most compounds without a hit are left out; they make up all but 0.99% or so of the library.
GSK3B inh: blocks human GSK3beta kinase activity; P49841; GST-GSK3beta kinase, ADP-Glo luminescence, 60 min; hits give low values; activity score (negative = inhibition), % at 10 µM; 0.038% of 300,000 active;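 active = more than half of replicate wells score below -50%, meaning over 50% inhibition versus plate controls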;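 also: 0% = median DMSO wells and -100% = median GW8510 positive control wells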
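Test system – GST-tagged human GSK3beta kinase, cell-free · Incubation – 60 min enzyme reaction, room temperature · Signal – ADP-Glo luminescence · Also added – peptide substrate and ATP at 25 µM · Controls – DMSO neutral wells and GW8510 at 20 µM as positive · Buffer or medium – Tris/MgCl2 kinase buffer · Measure – Luminescence-derived activity versus plate DMSO and GW8510 wells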
Arr AP2 block: inhibitors of human beta-arrestin and AP2 interaction. inhibition, % at 10 µM. FITC-arrestin peptide / GST-AP2 beads, flow cytometry; AP2 beta2 appendage carries R879A mutation. 0.31% of 340,000 active. AID 504490;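 active = inhibition above a set limit, near 3 SD of compounds lacking own fluorescence, cut at about 54% in these data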;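 also: plate controls were DMSO wells for no effect and 5 µM unlabelled arrestin peptide for full effect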
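System: GST-AP2 R879A glutathione beads. Medium: PBS with 0.05% Tween 20 and 0.1% BSA. Also added: FITC-arrestin peptide, 50 nM. Incubation: 12 min plus 1 h, RT. Measured by: high-throughput flow cytometry of beads, ex 488, em 535 nm. Evaluation: percent drop in bead-associated FITC signal.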
DYRK1A inh: Dyrk1A (rat) kinase inhibition; AID 504441; 0.43% of 310,000 active; ADP-Glo luminescence, NFATc1 peptide; inhibition, % at 12.5 µM; in the data active = inhibition above about 50%;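 also: plate controls were vehicle with enzyme for no effect and no enzyme for full effect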
GSK3A inh: inhibitors of human GSK-3 alpha kinase | ADP-Glo luminescence, 60 min | inhibition, % at 10 µM | 0.1% of 320,000 active | AID 2650;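 active = more than half of replicates show inhibition above 20%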;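 also: GST-tagged GSK-3 alpha with peptide substrate and 25 µM ATP; 0% = DMSO neutral wells and 100% = GW8510 positive control wells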
Rin1-Abl PPI inh: blocks binding of human Rin1 to Abl | inhibition, % at 7.35 µM | 0.4% of 360,000 active | TR-FRET Rin1/Abl binding, biochemical; in the data active = inhibition above about 5%, passing the limit was not always enough
STK33 kinase inh: inhibitors of human STK33 kinase; purified STK33, MBP phosphorylation, ADP-Glo luminescence; inhibition, % at 10 µM; Q9BYT3; 0.073% of 320,000 active;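 active = inhibition at or above 25%, using the most active replicate where run in duplicate; inactive = inhibition below 25%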
Arr-AP2 CP1: inhibitors of human beta-arrestin and AP2 interaction; shares compounds with Arr AP2 block; GST-AP2 beads, FITC arrestin peptide binding, flow cytometry; GST-fused beta2-adaptin appendage, R879A mutant; inhibition, % at 10 µM; 2% of 1,300 active;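 active = inhibition above a set limit, roughly 3 SD of non-fluorescent compound noise, cut at about 38% in these data; inactive = inhibition at or below that limit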;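 also: loss of bead fluorescence from 50 nM FITC arrestin peptide bound to appendage; 0% = negative control wells and 100% = excess unlabelled arrestin peptide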
Target sequence (P63010 whole entry, looked up, the tested form may be a part, one chain of several): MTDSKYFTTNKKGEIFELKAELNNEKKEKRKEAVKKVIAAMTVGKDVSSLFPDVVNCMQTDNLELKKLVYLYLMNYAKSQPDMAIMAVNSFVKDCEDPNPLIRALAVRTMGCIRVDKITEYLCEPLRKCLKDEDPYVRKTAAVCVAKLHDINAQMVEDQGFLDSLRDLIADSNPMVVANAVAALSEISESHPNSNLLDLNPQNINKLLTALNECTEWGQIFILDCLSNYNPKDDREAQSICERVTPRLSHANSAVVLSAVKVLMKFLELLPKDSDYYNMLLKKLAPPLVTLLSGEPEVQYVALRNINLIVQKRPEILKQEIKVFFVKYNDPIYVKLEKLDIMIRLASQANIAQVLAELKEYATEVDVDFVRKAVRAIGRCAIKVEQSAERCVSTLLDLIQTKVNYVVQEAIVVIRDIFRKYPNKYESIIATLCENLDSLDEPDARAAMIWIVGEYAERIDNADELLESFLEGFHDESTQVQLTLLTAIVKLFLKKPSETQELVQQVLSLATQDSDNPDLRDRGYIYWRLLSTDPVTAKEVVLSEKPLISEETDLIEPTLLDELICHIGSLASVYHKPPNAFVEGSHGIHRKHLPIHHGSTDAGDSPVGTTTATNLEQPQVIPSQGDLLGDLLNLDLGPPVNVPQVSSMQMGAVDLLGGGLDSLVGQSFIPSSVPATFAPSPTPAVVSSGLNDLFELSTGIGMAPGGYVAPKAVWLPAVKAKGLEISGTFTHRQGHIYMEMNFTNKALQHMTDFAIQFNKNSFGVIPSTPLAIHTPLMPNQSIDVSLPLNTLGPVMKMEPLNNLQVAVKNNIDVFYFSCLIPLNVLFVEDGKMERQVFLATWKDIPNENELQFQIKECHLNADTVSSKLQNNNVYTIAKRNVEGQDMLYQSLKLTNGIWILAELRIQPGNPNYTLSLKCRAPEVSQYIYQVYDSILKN
GST GSH counter: disrupts GST binding to glutathione beads, arrestin-AP2 artifact. GST-fluorescein binding to GSH beads, fluorescence, counter-screen. 2% of 1,300 active. shares compounds with Arr AP2 block. inhibition, % at 10 µM. AID 588338;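 active = inhibition above 50%, about 3 SD of the inhibition seen with non-fluorescent compounds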;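 also: fluorescein maleimide labelled GST captured on 4 micron glutathione beads; higher means more loss of bead fluorescence from quenching or blocked binding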
* hit, by the source's call; / = not tested or not shown.

SMILES	GSK3B inh	Arr AP2 block	DYRK1A inh	GSK3A inh	Rin1-Abl PPI inh	STK33 kinase inh	Arr-AP2 CP1	GST GSH counter
Cn1c(N)c(NC(=S)NC2CCCCC2)c(=O)n(C)c1=O	/	35	-2	/	1	/	/	/
CCOc1ccccc1NC(=O)Nc1cnccn1	1	103*	5	-3	1	-1	1	16
CN(C)c1ccc(/C=N/NC(=O)C(O)(c2ccccc2)c2ccccc2)o1	-14	61*	-3	-2	-3	0	-9	-2
CC1(C(=O)Nc2cccc(NS(C)(=O)=O)c2)Cc2c(-c3cccc(C(N)=O)c3)ccnc2O1 (configuration not stated)	/	/	/	/	1	/	/	/
Cc1cc(C)cc(NC(=O)Cn2c(=O)oc3cc(S(=O)(=O)N4CC(C)CC(C)C4)ccc32)c1 (configuration not stated)	-3	97*	11	-4	0	-2	-3	-8
COc1cc(/C=N/n2cnnc2)ccc1OCCOc1ccccc1	4	5	6	-1	-3	0	/	/
O=c1cc(C(F)(F)F)nc(-c2cccnc2)[nH]1	0	4	1	/	-1	-1	/	/
Cc1csc(NC(=O)c2ccc(Cn3nc(C)c(Br)c3C)o2)n1	-9	58*	0	-3	0	0	-15	3
CSc1cccc(NC(=S)N(Cc2ccc(C)cc2)Cc2ccccn2)c1	4	54*	/	1	-1	-1	-8	-9
CC(=O)c1ccccc1C(=O)N1CCCC(CNC(=O)c2ccc(F)cc2)C1 (configuration not stated)	/	/	/	/	-2	/	/	/
O=C1CC(C(=O)O)C(c2ccccc2)c2ccccc21 (configuration not stated)	/	55*	-1	/	2	/	4	11
CCOC(=O)C1=C(COC(=O)Cc2ccc(OC)c(OC)c2)NC(=O)NC1C (configuration not stated)	/	38	/	0	7	1	-7	3
Cc1ccc(C2CC(c3cccs3)=NN2C(=O)CSc2nc3ccccc3o2)cc1 (configuration not stated)	7	62*	-4	-3	2	-2	-1	-7
CC(C)(C)C(=O)NCc1ccc(C(=O)CSc2nnc(-c3ccncc3)n2C2CC2)s1	/	62*	-1	/	0	/	-11	2
COc1ccc(CC(=O)NNC(=O)c2cc(C)oc2C)cc1OC	0	65*	-6	/	0	/	7	-5
CC(C)NC(=O)N(C)C[C@H]1Oc2ccc(NC(=O)Cc3ccccc3)cc2C(=O)N([C@H](C)CO)C[C@@H]1C	/	-3	/	-1	1	-2	/	/
COc1cc(/C=N/Nc2cc(C)nc(N)n2)ccc1O	2	-13	8	0	1	2	/	/
CC1CCCN(CCCNC(=O)c2ccc3c(c2)N(Cc2ccccc2F)C(=O)c2ccccc2S3(=O)=O)C1 (configuration not stated)	0	59*	-5	2	0	0	20	-14
CCOC(=O)C1=C(COC(=O)C(C)(C)Oc2ccc(Cl)cc2)NC(=O)NC1C (configuration not stated)	/	19	-4	-2	3	0	-6	-5
O=C(OCc1ccc(F)cc1)c1ccc2c(c1)-c1ccccc1C2=O	2	94*	-3	-1	0	-1	0	-3
CC1(C)C(=O)Nc2ccccc2N1C(=O)COC(=O)Cc1ccccc1F	/	18	-9	1	0	0	/	/
Cc1cc(=O)[nH]c(-c2cccnc2)n1	1	63*	-5	1	5	-1	-3	-6
CCC(C)N(C(=O)COC(=O)c1ccc(=O)n(Cc2ccccc2)n1)C1CCS(=O)(=O)C1 (configuration not stated)	4	25	16	-4	4	0	/	/
CC(C)CCN1CCN(Cc2ccc(C#CC(C)(C)O)s2)CC1CCO (configuration not stated)	-1	62*	/	9	1	7	23	-6
Cc1[nH][nH]c(=O)c1C(c1c(C)[nH][nH]c1=O)c1cn(Cc2ccc(F)cc2)c2ccccc12	/	22	8	2	2	1	/	/
SMILES	GSK3B inh	Arr AP2 block	DYRK1A inh	GSK3A inh	Rin1-Abl PPI inh	STK33 kinase inh	Arr-AP2 CP1	GST GSH counter
COc1ccccc1NS(=O)(=O)c1ccc(C)c(C(=O)NCC2(N(C)C)CCCCC2)c1	/	6	1	0	0	-2	3	-4
CCc1ccccc1NC(=O)CNC(=O)c1cn(Cc2ccccc2)nc1-c1cccnc1	/	64*	-6	-26	-2	0	-4	3
CCCN1CCC(NC(=O)Cc2ccccc2C)CC1	3	8	/	-2	1	-1	/	/
Cc1cccc(NC(=O)CN2CCN(C(=O)c3ccc(-c4nc5ccccc5s4)o3)CC2)c1C	/	59*	9	/	2	/	-3	11
COc1ccc(C(=O)N(C)Cc2ccc(C)o2)cc1OC1CCN(C(C)=O)CC1	1	61*	3	-1	0	-2	0	-5
O=C(Nc1cc(C(F)(F)F)ccc1N1CCCC1)C1CC(=O)N(Cc2ccccc2)C1 (configuration not stated)	/	/	/	/	3	/	/	/
COc1ccccc1NS(=O)(=O)c1cccc(C(=O)NCC2(N3CCCCC3)CCCCC2)c1	/	-7	4	/	-3	/	8	-9
O=C(O)c1ccc(C(S(=O)(=O)c2ccccc2)S(=O)(=O)c2ccccc2)cc1	/	/	/	/	-1	/	/	/
COc1ccccc1CNC(=O)[C@H](NC(=O)C1CCN(C(=O)[C@@H](N)CCSC)CC1)C(C)C	2	2	8	-1	2	-2	/	/
Cc1cc(NC(=O)c2cccs2)n(-c2nc3ccccc3[nH]2)n1	1	76*	2	-4	-1	4	-7	3
CN(c1ccccc1)c1nc(N)c(C#N)c(CC#N)c1C#N	-1	62*	-7	2	3	-1	-11	-3
CCOc1ccccc1CNCCO	1	4	-3	0	2	0	/	/
Cc1cc(N)n2ncc(-c3ccccc3)c2n1	2	4	26	2	-4	10	/	/
CCOC(=O)C1=C(COC(=O)Cc2ccccc2)NC(=O)NC1C (configuration not stated)	-1	9	1	3	1	-2	20	-8
O=C(C1=C(O)C(=O)N(CCCn2ccnc2)C1c1cccc(Br)c1)c1ccco1 (configuration not stated)	0	55*	-4	5	3	14	6	30
